KCNK9 block: blocks the human KCNK9 two-pore domain potassium channel | Q9NPC2 | B-score at 10 µM | HEK293 KCNK9, FluxOR thallium flux fluorescence; active compounds read low | 1.2% of 310,000 active;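 active = ratio B-score over 3 SD below the library mean, with starting fluorescence within 5 SD of its mean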;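 also: negative B-score means less thallium flux so channel inhibition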
Target sequence (Q9NPC2 whole entry, looked up, the tested form may be a part): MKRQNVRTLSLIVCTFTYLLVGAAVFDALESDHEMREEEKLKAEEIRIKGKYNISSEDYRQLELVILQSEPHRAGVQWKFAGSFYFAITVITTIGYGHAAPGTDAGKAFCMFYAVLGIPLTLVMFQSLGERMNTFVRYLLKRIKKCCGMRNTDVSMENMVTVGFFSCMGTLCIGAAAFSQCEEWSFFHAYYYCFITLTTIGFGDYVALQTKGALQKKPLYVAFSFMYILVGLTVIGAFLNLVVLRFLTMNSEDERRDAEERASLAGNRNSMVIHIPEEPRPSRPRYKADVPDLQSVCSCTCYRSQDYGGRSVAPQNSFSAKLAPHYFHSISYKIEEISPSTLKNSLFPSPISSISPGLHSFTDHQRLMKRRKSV
hERG protect: hERG (human) protection from proarrhythmic block. Q12809. AID 1511. 0.51% of 310,000 active. CHO-hERG, FluxOR thallium flux, dofetilide IC70 present. activation (rescue from dofetilide block), less the hit threshold, % at 10 µM;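 active = activation above the mean of controls blocked by dofetilide plus 5 SD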;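 also: thallium influx through hERG after potassium depolarization seen as dye fluorescence rise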
KCNK3 block: human KCNK3 channel inhibition, primary screen | O14649 | CHO-KCNK3 thallium flux, FluxOR fluorescence; active compounds read low | B-score at 10 µM | 0.84% of 340,000 active | AID 602410;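 active = B-score under library mean minus 4 SD, starting fluorescence ratio at most library mean plus 5 SD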;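 also: more negative B-score means stronger inhibition of thallium flux through KCNK3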
KCNQ1 block: inhibitors of human KCNQ1 potassium channel. CHO-K1 KCNQ1, FluxOR thallium flux fluorescence; active compounds read high. 1.3% of 310,000 active. B-score at 10 µM. P51787;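 active = compounds whose thallium flux B-score, printed positive for inhibition, exceeds three library SD while starting fluorescence stays within three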;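 also: channel opened by potassium depolarization with thallium stimulus after 20 min compound exposure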
KCNQ1 act: potentiates or activates the human KCNQ1 potassium channel; B-score at 10 µM; AID 2648; CHO-K1 KCNQ1, thallium flux FluxOR fluorescence; active compounds read high; 0.35% of 310,000 active;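 active = fluorescence ratio B-score, a plate-corrected score, at least three library SD, with initial intensity B-score within 5 SD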
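Doses: Single concentration per compound, DMSO matched to controls | Test system: KCNQ1-transfected CHO-K1 cells | Timing: 90 min dye loading and 20 min compound exposure, both at room temperature | Measured by: Kinetic FluxOR thallium fluorescence, 10-s 1-Hz baseline, 110-s post-stimulus read | Medium: Assay buffer with matched DMSO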
Kir21 inh: inhibitors of mouse Kir2.1 inward-rectifier potassium channel. P35561. HEK293-Kir2.1, FluxOR thallium flux fluorescence; active compounds read low. AID 1672. 0.85% of 310,000 active. B-score at 10 µM;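 active = fluorescence ratio B-score at or below minus 3 SD of library scores, with starting-brightness B-score within 2 SD, cut at about -4.2 in these data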;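 also: channel flux triggered by added potassium and thallium sulfate stimulus; B-score of peak minus minimum fluorescence over baseline after thallium stimulus; more negative B-score means stronger Kir2.1 block with less thallium influx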
An asterisk follows results filed as active; i = inactive; . = no result shown. Hits are enriched below; roughly 3.8% of the tested compounds scored in any of these assays.

SMILES | KCNK9 block | hERG protect | KCNK3 block | KCNQ1 block | KCNQ1 act | Kir21 inh
Cc1cccc(CN2CCN(c3ncccn3)CC2)c1 | i | 1.8 | i | i | i | -0.65
Clc1cccc2sc(N3CCCCC3)nc12 | i | -9.1 | i | i | i | 1.65
O=S(=O)(Nc1ccccc1N1CCOCC1)c1ccccc1C(F)(F)F | . | . | -10.3* | . | . | .
CCN(CC)CC#CCOC(c1ccccc1)c1ccccc1 | i | -22.4 | i | i | i | -2.97
CS(=O)(=O)N(Cc1ccccc1)c1ccc(C(=O)Nc2ccc(C(N)=O)cc2)cc1 | i | 45.5* | i | i | i | 2.69
Cc1cc(C)c(C#N)c(SCC(=O)N(C)C2CCCCC2)n1 | i | -11.1 | i | i | i | -0.22
O=C(O)CCc1cc(I)c(Oc2ccc(O)c(I)c2)c(I)c1 | i | 29.0* | . | i | 49* | -0.74
Cc1ccc(COC(=O)c2cccc(S(=O)(=O)N3CCCCC3)c2)cc1 | . | . | -11* | . | . | .
CCOC(=O)Cn1c(=N)n(CCOc2ccc(Br)cc2)c2ccccc21 | i | -22.1 | i | i | i | -6.39*
COc1cc(/C=C2\SC(=Nc3ccccc3)NC2=O)cc(Cl)c1O | i | -1.3 | i | i | i | -3.27
CCOC(=O)C1(C(=O)OCC)CC1c1ccccc1 (stereo not given) | i | -5.5 | i | i | i | -2.97
COc1ccccc1CCC(=O)Nc1cccc(S(=O)(=O)N2CCCCCC2)c1 | i | -12.7 | i | 6* | i | -1.39
Cc1cc(C)c2sc(N(CCCN(C)C)C(=O)c3ccc(S(=O)(=O)N4CCCc5ccccc54)cc3)nc2c1 | i | -17.5 | i | 6* | i | -0.94
S=C(NCCc1ccccc1)N1CCn2cccc2C1c1cccnc1 (stereo not given) | i | -12.4 | i | i | 15* | 0.17
COc1ccc(S(=O)(=O)N2CCc3cc4c(cc3C2C)OCCCO4)cc1 (stereo not given) | i | -4.7 | i | i | i | -4.44*
Cc1ccc(SCCNC(=S)Nc2ccccc2)cc1 | i | -13.7 | i | i | i | 0.21
Oc1c(Cl)cc(Cl)cc1C=Nc1ccc(Br)cc1 | i | 5.0* | i | i | i | 0.72
CN1CCN(C2=C(NS(=O)(=O)c3cccs3)C(=O)c3ccccc3C2=O)CC1 | i | -6.7 | i | i | i | 0.63
N#CC1=C(N)Oc2ccc3ccc(O)cc3c2C1c1ccsc1 (stereo not given) | i | -22.0 | i | i | i | -5.05*
COc1cc2ccc(=O)oc2c(CC=C(C)C)c1OC | i | -10.2 | i | i | i | 0.57
CNC(=O)c1c(NC(=O)c2ccc(S(=O)(=O)N(C)c3ccccc3)cc2)sc2c1CCN(C(C)C)C2 | -8.12* | -18.2 | . | i | i | -4.55
O=C(CSc1nc2ccccc2c(=O)[nH]1)Nc1ccc(C(=O)O)cc1 | i | -10.3 | i | i | i | -0.15
O=C(NNc1c(F)c(F)cc(F)c1F)c1ccc(Cl)nc1 | i | -7.9 | i | i | i | 0.13
COc1ccc(OC)c(S(=O)(=O)N2CCCC(C(=O)NCc3cccnc3)C2)c1 (stereo not given) | i | -6.4 | i | i | i | 0.83
CN(C)CCNC(=O)COc1ccc(C23CC4CC(CC(C4)C2)C3)cc1 | i | -24.2 | i | i | i | -6.53*
SMILES | KCNK9 block | hERG protect | KCNK3 block | KCNQ1 block | KCNQ1 act | Kir21 inh
O=C(CN1CCCc2ccccc21)NCCc1ccc(F)cc1 | i | -12.4 | i | i | i | -6.52*
C=CCn1c(SCC)nc2sc3c(c2c1=O)CCc1ccccc1-3 | i | -10.4 | i | i | i | 0.33
COc1ccc(S(=O)(=O)N2CCCCC2)cc1C(C)C | . | . | i | . | . | .
Cn1cnc2c1c(=O)n(Cc1ccc(Cl)cc1Cl)c(=O)n2C | i | -2.8 | i | i | i | -0.55
CCCN(CCC)C(=O)CC(c1ccccc1)C1CCOC(C)(C)C1 (stereo not given) | i | -17.7 | i | i | i | -0.59
CCOc1ccccc1NC(=O)COC(=O)CSc1ccc(Cl)cc1 | i | -7.1 | i | i | i | -0.28
CCOc1cc(NC(=S)NCCCN2CCOCC2)c(OCC)cc1NC(=O)C1CCCCC1 | i | -5.5 | i | i | i | 0.72
CC(C)(C)c1ccc(OCCCNC2CCCC2)cc1 | i | -12.3 | i | i | i | -4.26*
Cc1nc2c(c(C)nn2-c2ccccc2)c(C)c1CCC(=O)Nc1ccc(CN2CCCC2)cc1 | i | -13.4 | i | i | i | -9*
O=C1CCCC2=C1C(c1ccccc1)CC(=O)N2c1ccc(F)cc1F (stereo not given) | i | -17.3 | i | i | i | -1.8
COc1cc(C(=O)Nc2cccc(S(=O)(=O)N3CCCC3)c2)cc(OC)c1C | -7.72* | -12.4 | i | i | i | -0.93
COc1cc(OC)cc(C(=O)Nc2nnc(SCC(=O)NCc3ccco3)s2)c1 | i | -10.2 | i | i | i | 0.87
CC(=O)c1ccc(Oc2ccc(C(C)=O)cc2)cc1 | i | -6.0 | i | i | i | 1.33
COc1ccc(C)cc1NC(=O)C(=O)NNC(=O)c1ccco1 | i | 34.1* | i | i | 29* | 1.05
O=C(c1cnc(Cl)c(Cl)c1)N1CCN(S(=O)(=O)c2ccc3ccccc3c2)CC1 | . | . | i | . | . | .
COC(=O)c1nc(NC(=S)NC(=O)c2cccs2)sc1C | i | -3.9 | i | i | i | 1.23
Fc1ccc(C(c2nnnn2Cc2ccccc2)N2CCSCC2)cc1 (stereo not given) | i | -3.6 | i | i | i | -0.33
CCCc1nc2nc(C)c(NS(=O)(=O)c3ccc(Cl)cc3)c(=O)n2[nH]1 | i | -11.2 | i | i | i | 0.44
COc1ccc(CCNc2nc(-c3ccncc3)cs2)cc1OC | i | -9.0 | i | i | i | -4.02
COC(=O)C(C)Oc1ccc(Oc2nc(Cl)ccc2Cl)cc1 (stereo not given) | i | -11.6 | i | i | i | 0.6
O=C(Nc1ccccc1C(=O)O)c1cncc(Br)c1 | i | 6.6* | i | i | i | -0.29
COc1ccc(/C=N/NC(=O)c2ccn[nH]2)cc1COc1ccc([N+](=O)[O-])c(C)c1 | i | -7.9 | i | 6* | i | -1.29
Cc1cccc(/C=N/NC(=O)c2cc(Br)ccc2O)n1 | i | 0.1 | i | i | 11* | 1.44
